High-throughput results deposited in PubChem by Sanford-Burnham Center for Chemical Genomics.
SUMO1 PPI mod = modulators of SUMO1 protein-protein interactions, primary screen, biochemical, uHTS; Small ubiquitin-related modifier 1 (Homo sapiens), P63165; SUMO1 binding to a labelled peptide, TR-FRET, 1 h; inhibition, % at 20 µM; actives 0.33% (n = 360,000); in the data active = inhibition above about 37%
DNMT1 inh = human DNMT1 methyltransferase inhibitors, primary screen, biochemical, molecular beacon, fluorescence, HinP1I cleavage, uHTS; inhibition (reported as % activation of signal), % at 10 µM; actives 0.83% (n = 360,000); DNA (cytosine-5)-methyltransferase 1 (Homo sapiens), P26358; in the data active = inhibition above about 50%
Scp-1 inhibitor = Scp-1 phosphatase inhibitors, primary screen, biochemical, colorimetric, uHTS | AID 493091, 2011 | Recombinant Scp1, phosphopeptide, malachite green phosphate absorbance | inhibition, % at 20 µM | actives 0.88% (n = 340,000) | Carboxy-terminal domain RNA polymerase II polypeptide A small phosphatase 1 (Homo …;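 active = inhibition above about 50% at 20 µM, limit read from the data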;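 note: plate controls were DMSO wells with enzyme for no effect and wells lacking enzyme for full effect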
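Test system: SCP-1 catalytic domain; Buffer or medium: Acidic Tris acetate buffer with magnesium and detergent; Also added: Phosphorylated 17-residue peptide substrate; Compound: single 20 µM dose, 1% DMSO; Schedule: enzyme reaction 45 min at room temperature, colour 5 min, stabilisation 30 min; Signal: Phosphate-binding colour reagent, absorbance read at 630 nm.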
LMPTP inh = LMPTP phosphatase inhibitors, primary screen, biochemical, fluorescence intensity, uHTS | Low molecular weight phosphotyrosine protein phosphatase (Homo sapiens), P24666 | recombinant LMPTP-A, OMFP fluorogenic substrate | inhibition, % at 20 µM | actives 0.22% (n = 360,000) | AID 651560, 2012;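 active = compounds that cut the enzyme signal by at least half of the control window in the single-dose screen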;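 note: plate controls were DMSO wells with enzyme plus substrate for no effect and substrate without enzyme for full effect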
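test system = LMPTP-A | amount = 0.625 nM LMPTP-A final | reagent = fluorogenic phosphatase substrate OMFP at 400 µM final | incubation = 50 min at room temperature | benchmarks = no-enzyme low control, uninhibited high control | medium = Bis-Tris pH 6.0, DTT, detergent | signal = fluorescence intensity of OMFP turnover product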
STEP block = STEP phosphatase inhibitors, primary screen, biochemical, fluorescence intensity, uHTS | recombinant STEP, OMFP fluorogenic substrate | Tyrosine-protein phosphatase non-receptor type 5 (Homo sapiens), P54829 | actives 0.25% (n = 360,000) | inhibition, % at 20 µM | AID 588621, 2011;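 active = inhibition at 20 µM, scaled per plate between control wells, above about 37%, limit read from the data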;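 note: 0% = DMSO with enzyme and substrate and 100% = substrate only without enzyme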
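Assay system: isolated STEP enzyme. Buffer or medium: pH 6.0 Bis-Tris with DTT and Tween 20. Also added: fluorogenic phosphatase substrate OMFP at 25 µM final. Dosing: 20 µM, 1% DMSO. Timing: 20 min reaction, room temperature, in the dark. Measured by: fluorescence intensity, excitation 480 nm, emission 540 nm. Evaluation: normalized % inhibition.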
NadD inh = inhibitors of S. aureus NadD, primary screen, biochemical, colorimetric, uHTS. Nicotinate-nucleotide adenylyltransferase NadD (Staphylococcus aureus N315). purified NadD enzyme, colorimetric absorbance read-out. inhibition, % at 20 µM. actives 0.78% (n = 360,000). AID 602399, 2012; in the data active = inhibition above about 26%
Active calls of the source: *; nt = no result given. An excerpt weighted towards active compounds, which were near 2.4% of everything screened.

SMILES | SUMO1 PPI mod | DNMT1 inh | Scp-1 inhibitor | LMPTP inh | STEP block | NadD inh
Cc1cc2[nH]c3c4ccccc4nc(C)c3c2cc1C | 18 | 10 | 0 | 55* | 6 | 15
CCN(CC)Cc1cc(O)c(CN(CC)CC)cc1O | 19 | 9 | 3 | 3 | 3 | 31*
O=C(CSc1nc(=O)n2ccccc2n1)N1N=C(c2cccs2)CC1c1ccc(F)cc1 (stereo not given) | -12 | -1 | -2 | 3 | 1 | 13
Cc1ccc(-n2c(N)c(C(=O)N3CCN(C)CC3)sc2=S)cc1 | -15 | -5 | -8 | -1 | 96* | -7
COc1ccccc1C(=O)N/N=C(\C)c1ccc(NC(=O)Cc2ccccc2)cc1 | 44* | -4 | 1 | -2 | 1 | 7
COc1ccc(/C=C/C(=O)OCc2cc(=O)n3c(n2)sc2ccccc23)cc1 | -5 | 6 | -2 | 3 | 3 | 9
Cc1ccc(S(=O)(=O)c2nnn3c2nc(NC2CCN(Cc4ccccc4)CC2)c2ccccc23)cc1C | -34 | -2 | 2 | 29 | 10 | 38*
CCc1oc(C(=O)O)cc1COC | -1 | 43 | 66* | -2 | 0 | -2
Cc1cc2cc(CNC(=O)c3ccc4c(c3)OCO4)ccc2n1C | -22 | -5 | -1 | 55* | 0 | 18
CC(C)c1ccc(CC(=O)N2CCC2(C)C(=O)NCCC#N)cc1 (stereo not given) | -4 | -1 | nt | -4 | -2 | 1
CCN(CCCNc1cc2c(c(N)c1S(=O)(=O)O)C(=O)c1ccccc1C2=O)c1ccccc1 | 35 | 24 | nt | 8 | 2 | 52*
Cc1cc2oc(=O)cc(Cn3ncc(Cl)c(Cl)c3=O)c2cc1Cl | 3 | 38 | -1 | 3 | 5 | 27*
O=C(O)COc1ccccc1C(Nc1cccnc1)c1cc(Cl)c2cccnc2c1O (stereo not given) | 16 | 4 | 11 | 23 | 4 | 37*
CC1CCN(C(=O)COC(=O)CSc2ccc(C(N)=O)cc2[N+](=O)[O-])CC1 | -31 | -3 | -1 | 0 | 0 | -1
O=C1CC(SC(=S)C2CCCC2=O)C(=O)N1 (stereo not given) | 30 | 69* | nt | 1 | 12 | 0
O=c1cc(-c2cc3ccccc3o2)c2cc(O)ccc2o1 | -7 | -2 | 28 | 58* | 12 | -6
O=c1cc(-c2ccc(O)cc2)oc2c1ccc1ccccc12 | 90* | 33 | 15 | 54* | 22 | 2
CCOC(=O)C1=C(C)N(c2ccc(C)c(C)c2)C(=O)/C1=C\c1ccco1 | -4 | 4 | -15 | 3 | 2 | 7
Cc1ccc(S(=O)(=O)c2nnn3c2nc(NCCCN2CCCC2=O)c2ccccc23)cc1C | 56* | -1 | 3 | 2 | 1 | 1
CC(OC(=O)c1cccc(-n2cnnn2)c1)c1nc2ccccc2c(=O)[nH]1 (stereo not given) | 22 | 0 | 1 | 1 | -1 | -1
O=C(O)CC(C(=O)O)N1C(=O)/C(=C/c2ccc(-c3nc4ccccc4s3)o2)SC1=S (stereo not given) | 87* | 107* | 80* | 31 | 63* | 23
O=C(CSc1nnc(-c2ccco2)o1)c1ccc(F)c(F)c1 | -2 | -1 | -5 | 0 | 0 | -4
COCC(=O)OC1CCn2c1nc1c2C(=O)C(C)=C(NC(C)=O)C1=O (stereo not given) | 19 | 88* | 4 | 5 | 2 | 0
Cc1cc2c(cc1C)-c1nnnn1C(N1CCCC1)C(=O)N2 (stereo not given) | 5 | nt | nt | -1 | nt | nt
O=c1c2c3c(sc2nc2n1CCCCC2)CCC3 | 5 | 5 | -7 | -2 | 4 | -1
SMILES | SUMO1 PPI mod | DNMT1 inh | Scp-1 inhibitor | LMPTP inh | STEP block | NadD inh
COc1ccc2c(c1OC)C(=O)N1C2SC[C@H]1C(=O)NC1CC1 (stereo not given in full) | 3 | -5 | 12 | -1 | -4 | 3
COC(=O)C1=C(C(=O)OC)[C@@H]2Nc3ccccc3[C@@]23C[C@@H](C(=O)OC)N=C3N1 | 6 | 12 | -4 | 0 | -1 | 2
COc1cccc2c1C(=O)c1c(O)c3c(c(O)c1C2=O)C[C@@](O)(C(=O)CO)C[C@@H]3O[C@H]1C[C@H](N)[C@@H](O)[C@H](C)O1 | 97* | -176 | -14 | 14 | -4 | 57*
CCN(CC)CCOC(=O)c1ccc(N/C=C(/C#N)c2nc(-c3cc4ccccc4oc3=O)cs2)cc1 | -63 | 50* | -5 | 30 | 52* | 25
O=C(CCc1ccc(O)c(O)c1)NNC(=S)Nc1ccc(Br)cc1Cl | 8 | 5 | 1 | 0 | -1 | 3
Cc1ccc(/C=C2/SC(=S)N(c3ccc(S(=O)(=O)Nc4nccs4)cc3)C2=O)cc1 | 10 | 0 | -16 | 0 | 2 | 62*
CN(C)c1ccc(/C=C/c2ccc3ccccc3[n+]2C)cc1 | -38 | 1 | 66* | 46 | 13 | 16
O=C(O)c1cccc2c1C(=O)c1ccccc1C2=O | -26 | 0 | 3 | -1 | -5 | 1
Cc1cc(=O)n2nc(N3CCCC3C(=O)Nc3cccc(F)c3)sc2n1 (stereo not given) | -5 | 1 | -9 | -1 | 0 | 0
COc1ccc(NC(=O)CSc2n[nH]c(=O)n2C2CC2)cc1Cl | -1 | 2 | 4 | 1 | 1 | -5
O=C(N/N=C/C(Cl)=C/c1ccc([N+](=O)[O-])cc1)C(=O)Nc1ccccc1C(=O)O | 1 | -13 | 40 | 2 | 4 | 25
CC(=O)N(c1ccccc1)c1nc2ccccc2s1 | 2 | 0 | -1 | -1 | 0 | -3
N=C1/C(=C\c2ccc(SCc3ccccc3)o2)C(=O)N=C2SC(CC(=O)N3CCOCC3)=NN12 | -3 | 10 | 15 | 5 | 2 | 19
Cc1ccc(C)c(-c2cc(C(=O)NC3CC3)c3ccccc3n2)c1 | -1 | 1 | -2 | -1 | 0 | 6
O=C(O)c1cccc(Nc2nc(-c3ccc([N+](=O)[O-])cc3)nc3ccccc23)c1 | -1 | -10 | 41 | 52* | 13 | 4
O=C(Nc1ccc(NC(=O)c2ccccc2)c2ccccc12)c1ccccc1 | -2 | 7 | nt | -2 | -4 | -1
Cc1cc(C)cc(OCC(=O)Nc2ccc3c(c2)C(=O)c2ccccc2C3=O)c1 | -2 | 5 | -1 | 10 | 2 | 31*
